14 compounds from ChEMBL document CHEMBL2176905 (J Med Chem, 2012) can be followed below.

Assay [1] has as its target T1, Neutrophil elastase (Homo sapiens, UniProt P08246).
T1 sequence (P08246 whole entry): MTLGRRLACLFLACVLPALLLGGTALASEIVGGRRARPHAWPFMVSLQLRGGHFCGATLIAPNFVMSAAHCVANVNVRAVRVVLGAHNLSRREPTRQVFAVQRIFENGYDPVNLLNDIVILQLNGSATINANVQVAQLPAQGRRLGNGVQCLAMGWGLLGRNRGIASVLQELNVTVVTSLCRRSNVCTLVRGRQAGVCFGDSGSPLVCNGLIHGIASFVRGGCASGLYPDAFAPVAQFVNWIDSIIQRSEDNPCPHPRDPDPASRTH
Nature of the assay: Inhibition of human neutrophil elastase assessed as hydrolysis of N-succinyl-Ala-Ala-Pro-Val-p-nitroanilide incubated for 2 hrs measured for 20 mins by microplate reader analysis. Summed up: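 HNE (stock 2.8 μM in pH 5.5 acetate/0.5 M NaCl; final 30 nM) preincubated 2 h at 25 °C with inhibitor (final 0.5−50 μM, 7 concentrations) in 0.1 M HEPES, 0.5 M NaCl, pH 7.25, 5.5% DMSO. Suc-Ala-Ala-Pro-Val-pNA added (final 0.35 mM). Hydrolysis rate read kinetically at 405 nm, 25 °C, 20 min. Duplicates; IC50 derived.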

The nature of assay [2]: Inhibition of trypsin assessed as hydrolysis of H-D-Pro-L-Phe-L-Arg-p-nitroanilide incubated for 2 hrs measured for 20 mins by microplate reader analysis. Summed up: (§1)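 Counter-screen in 0.1 M HEPES with 0.5 M NaCl, pH 7.25, 96-well format, duplicates. Chymotrypsin, trypsin and porcine pancreatic elastase were commercial; thrombin and plasminogen were purified in-house. Chromogenic substrate hydrolysis followed kinetically at 405 nm on a plate reader. Test compounds up to 100 μM maximum; AEBSF run as irreversible positive control with IC50 determined.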

Assay [3] addresses T2, Prothrombin (Homo sapiens, UniProt P00734). Nature of the assay: Inhibition of thrombin assessed as hydrolysis of H-D-Pro-L-Phe-L-Arg-p-nitroanilide incubated for 2 hrs measured for 20 mins by microplate reader analysis. An outline of the steps: as §1
Assay [4] has as its target Pancreatic elastase (Sus scrofa) (UniProt P08419+P00772). The assay is described as follows: Inhibition of porcine pancreatic elastase assessed as hydrolysis of N-succinyl-Ala-Ala-Ala-p-nitroanilide at 100 uM incubated for 2 hrs measured for 20 mins by microplate reader analysis. The class given is protein assay. An outline of the steps: as §1
Assay [5] in a line: Inhibition of chymotrypsin assessed as hydrolysis of N-succinyl-Ala-Ala-Pro-Phe-p-nitroanilide incubated for 2 hrs measured for 20 mins by microplate reader analysis. Summed up: as §1
Assay [6] concerns the target T3, Plasminogen (Homo sapiens, UniProt P00747). The assay is described as follows: Inhibition of plasmin assessed as hydrolysis of H-D-Val-L-Leu-L-Lys-p-nitroanilide at 100 uM incubated for 2 hrs measured for 20 mins by microplate reader analysis. An outline of the steps: as §1
Assay [7] concerns the target T1, Neutrophil elastase. The assay is described as follows: Noncompetitive inhibition of human neutrophil elastase assessed as hydrolysis of N-succinyl-Ala-Ala-Pro-Val-p-nitroanilide incubated for 2 hrs measured for 20 mins by Dixon and Cornish-Bowden analysis. An outline of the steps: (§2)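 Mechanism study: HNE (final 30 nM) preincubated 2 h at 25 °C with inhibitor (final 5−20 μM, 3 concentrations) in 0.1 M HEPES, 0.5 M NaCl, pH 7.25, 5.5% DMSO. Suc-Ala-Ala-Pro-Val-pNA added at two final levels, 0.0875 or 0.35 mM. Rate followed at 405 nm, 25 °C, 20 min. Duplicates; Dixon and Cornish-Bowden plots.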

Assay [8] in a line: Inhibition of chymotrypsin assessed as hydrolysis of N-succinyl-Ala-Ala-Pro-Phe-p-nitroanilide at 100 uM incubated for 2 hrs measured for 20 mins by microplate reader analysis. Summed up:
as §1

In assay [9] the target is T4, Cathepsin G (Homo sapiens) (UniProt P08311).
T4 sequence (whole entry): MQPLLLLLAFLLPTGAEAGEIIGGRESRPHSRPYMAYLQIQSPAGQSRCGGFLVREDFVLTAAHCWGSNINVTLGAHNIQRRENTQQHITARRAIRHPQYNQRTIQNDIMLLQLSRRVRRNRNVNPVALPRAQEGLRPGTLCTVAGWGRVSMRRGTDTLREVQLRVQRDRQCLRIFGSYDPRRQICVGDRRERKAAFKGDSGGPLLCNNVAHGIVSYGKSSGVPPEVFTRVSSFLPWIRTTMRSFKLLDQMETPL
Nature of the assay: Inhibition of cathepsin G assessed as hydrolysis of N-succinyl-Ala-Ala-Pro-Phe-p-nitroanilide at 100 uM incubated for 2 hrs measured for 20 mins by microplate reader analysis.

The nature of assay [10]: Inhibition of trypsin assessed as hydrolysis of H-D-Pro-L-Phe-L-Arg-p-nitroanilide at 100 uM incubated for 2 hrs measured for 20 mins by microplate reader analysis. Summed up:
as §1

Assay [11] deals with T1, Neutrophil elastase. Nature of the assay: Inhibition of human neutrophil elastase.
The target of assay [12] is T1, Neutrophil elastase. Nature of the assay: Uncompetitive inhibition of human neutrophil elastase assessed as hydrolysis of N-succinyl-Ala-Ala-Pro-Val-p-nitroanilide incubated for 2 hrs measured for 20 mins by Dixon and Cornish-Bowden analysis. An outline of the steps:
as §2

In assay [13] the target is T2, Prothrombin. Nature of the assay: Inhibition of thrombin assessed as hydrolysis of H-D-Pro-L-Phe-L-Arg-p-nitroanilide at 100 uM incubated for 2 hrs measured for 20 mins by microplate reader analysis. An outline of the steps:
as §1

The target in another assay is Pancreatic elastase (Sus scrofa, UniProt P08419+P00772). The assay is described as follows: Inhibition of porcine pancreatic elastase assessed as hydrolysis of N-succinyl-Ala-Ala-Ala-p-nitroanilide incubated for 2 hrs measured for 20 mins by microplate reader analysis. In kind it is protein assay. An outline of the steps:
(§3)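 Selectivity panel run in duplicate in 0.1 M HEPES with 0.5 M NaCl, pH 7.25. p-Nitroanilide release was followed kinetically at 405 nm, with inhibitor tested up to 100 μM maximum. Plasmin came from plasminogen purified in-house; porcine pancreatic elastase was commercial. IC50 values were determined.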

The target in assay [14] is T3, Plasminogen. The assay is described as follows: Inhibition of plasmin assessed as hydrolysis of H-D-Val-L-Leu-L-Lys-p-nitroanilide incubated for 2 hrs measured for 20 mins by microplate reader analysis. Summed up:
as §3

Assay [15] can be described thus: Inhibition of HIV protease. Also on record: species or system Human immunodeficiency virus.
For the next assay, the target named is T5, Cathepsin G (Homo sapiens, UniProt P08311).
T5 sequence (P08311 whole entry): T4 sequence (whole entry)
The assay is described as follows: Inhibition of cathepsin G assessed as hydrolysis of N-succinyl-Ala-Ala-Pro-Phe-p-nitroanilide incubated for 2 hrs measured for 20 mins by microplate reader analysis.

pIC50, pKi: −log10 of the molar value. Counter-ions that a name gives are not always drawn. Calls of active or inactive are those of the source. The calls are words filed in the database; no cut-off is given here. Residues, ends and D or L forms follow the SMILES beside them. *: point of attachment. PhAc = O=C(Cc1ccccc1)*; Tfa = O=C(C(F)(F)F)*; NHBu = CCCCN*

T3 sequence (P00747 97-580 limits assumed): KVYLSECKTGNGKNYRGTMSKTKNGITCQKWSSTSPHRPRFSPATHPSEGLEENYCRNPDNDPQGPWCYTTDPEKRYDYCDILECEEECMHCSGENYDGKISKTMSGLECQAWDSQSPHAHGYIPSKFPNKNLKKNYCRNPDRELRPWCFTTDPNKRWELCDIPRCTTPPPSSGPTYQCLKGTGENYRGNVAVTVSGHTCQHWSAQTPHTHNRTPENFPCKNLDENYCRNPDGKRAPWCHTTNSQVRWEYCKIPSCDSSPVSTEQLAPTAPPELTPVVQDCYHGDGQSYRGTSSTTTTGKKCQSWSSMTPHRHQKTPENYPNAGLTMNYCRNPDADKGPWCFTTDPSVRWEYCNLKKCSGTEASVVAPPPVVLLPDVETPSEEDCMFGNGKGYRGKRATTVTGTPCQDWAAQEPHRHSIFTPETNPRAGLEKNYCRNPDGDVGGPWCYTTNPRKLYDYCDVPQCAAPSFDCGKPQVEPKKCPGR
T3 sequence (P00747 581-810 limits assumed): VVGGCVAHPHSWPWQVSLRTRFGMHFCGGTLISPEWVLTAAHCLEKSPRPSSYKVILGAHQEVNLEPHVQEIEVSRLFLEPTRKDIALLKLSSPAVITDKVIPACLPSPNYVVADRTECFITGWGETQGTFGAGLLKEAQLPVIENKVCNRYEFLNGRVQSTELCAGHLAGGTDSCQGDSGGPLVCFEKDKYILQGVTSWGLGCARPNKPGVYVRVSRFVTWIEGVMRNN

Usually pIC50 stands for the negative decadic logarithm of the IC50, by convention in mol/L. Take `CCCCNC(=O)CNC(=O)[C@H](CC(C)C)NC(=O)[C@@H](NC(=O)C(F)(F)F)[C@@H](C)CC` (Tfa-Ile-Leu-Gly-NHBu): at Neutrophil elastase [1], the pIC50 is below 3.70.
The term pKi denotes the negative decadic logarithm of the Ki, by convention in mol/L. With `CCCCNC(=O)CC[Si](c1ccccc1)(c1ccccc1)[C@H](CC(C)C)NC(=O)[C@@H](NC(=O)Cc1ccc2ccccc2c1)[C@@H](C)CC`, the pIC50 was 4.24 in assay [2], 4.04 on Prothrombin [3], 3.96 in assay [5] and 4.85 on Neutrophil elastase [1]. Moreover, the inhibition entry (in assay [4]; at Plasminogen [6]) was “inactive” in each case. Also, at Neutrophil elastase [7], the negative-log Ki (pKi) is 4.89.
As to `CCCCNC(=O)CC[Si](O)(O)[C@@H](CC(C)C)NC(=O)[C@@H](NC(=O)Cc1ccc2ccccc2c1)[C@@H](C)CC`, the inhibition entry (in assay [8]; in assay [9]; in assay [4]; in assay [10]; at Plasminogen [6]; at Prothrombin [13]) was “inactive” throughout. The pIC50 on Neutrophil elastase [11] is 6.52; on Neutrophil elastase [1] it was 4.74. The pKi at Neutrophil elastase [12] was 5.46.
Turning to `CCCCNC(=O)CNC(=O)[C@H](CC(C)C)NC(=O)[C@@H](NC(C)=O)[C@@H](C)CC` (Ac-Ile-Leu-Gly-NHBu), the negative-log IC50 (pIC50) on Neutrophil elastase [1] was below 3.70.
One may read the IC50 as the point on the concentration scale where inhibition reaches its midpoint. In the case of `CCCCNC(=O)CNC(=O)[C@H](CC(C)C)NC(=O)[C@@H](NC(=O)Cc1ccc2ccccc2c1)[C@@H](C)CC`, the inhibition entry in assay [9] was “inactive”. Also, the pIC50 in [2] was 4.05; on Prothrombin [3], 4.00; in [5], 3.82; at Plasminogen [14] it was 4.00; on Neutrophil elastase [1] it was 4.85. For the same compound, on Pancreatic elastase, the IC50 was found to be 55 µM. Also, at Neutrophil elastase [7], the pKi is 4.74.
Regarding `CCCCNC(=O)CNC(=O)[C@H](CC(C)C)NC(=O)[C@@H](NC(=O)Cc1ccccc1)[C@@H](C)CC` (PhAc-Ile-Leu-Gly-NHBu), the negative logarithm of the IC50 (pIC50) at Neutrophil elastase [1] is 4.29.
`CCCCNC(=O)CC[Si](O)(O)[C@H](CC(C)C)NC(=O)[C@@H](NC(=O)c1ccc2ccccc2c1)[C@@H](C)CC`: the inhibition entry (in assay [8]; in [9]; in [4]; in assay [10]; on Plasminogen [6]; on Prothrombin [13]) was “inactive” in each case. Moreover, on Neutrophil elastase [12], the negative logarithm of the Ki (pKi) is 5.40. Also, at Neutrophil elastase [1], the pIC50 was 4.80.
On to `CCCCNC(=O)CC[Si](O)(O)[C@H](CC(C)C)NC(=O)[C@@H](NC(=O)Cc1ccccc1)[C@@H](C)CC`, for which the inhibition entry (in [8]; in assay [9]; in [4]; in assay [10]; at Plasminogen [6]; at Prothrombin [13]) was “inactive” in each case. The pKi at Neutrophil elastase [12] was 5.30. Further, the pIC50 at Neutrophil elastase [1] is 4.42.
Regarding `CCCCNC(=O)CC[Si](O)(O)[C@H](CC(C)C)NC(=O)[C@@H](NC(=O)C(F)(F)F)[C@@H](C)CC`, at Neutrophil elastase [1], the pIC50 is 4.34.
As for `CCCCNC(=O)CC[Si](O)(O)[C@H](CC(C)C)NC(=O)[C@@H](NC(C)=O)[C@@H](C)CC`, at Neutrophil elastase [1], the pIC50 was below 3.70.
As for `O=C(N[C@H]1c2ccccc2C[C@H]1O)[C@H](Cc1ccccc1)C[Si](O)(O)C[C@@H](Cc1ccccc1)C(=O)N[C@H]1c2ccccc2C[C@H]1O`, in assay [15], the pKi was 8.57.
On Neutrophil elastase [11], `CCCCNC(=O)CC[Si](O)(O)[C@H](CC(C)C)NC(=O)[C@@H](NC(=O)Cc1ccc2ccccc2c1)[C@@H](C)CC` had a pIC50 of 6.52.
On to `CC[C@H](C)[C@H](NC(=O)Cc1ccc2ccccc2c1)C(=O)N[C@@H](CC(C)C)[Si](C)(O)O`, for which, on Neutrophil elastase [1], the pIC50 is 4.41.
Consider `Cl.NCCc1ccc(S(=O)(=O)F)cc1` [4-AMINOETHYLBENZENESULFONYL FLUORIDE HYDROCHLORIDE], for which the pIC50 in [2] is 5.00; on Prothrombin [3], 4.21; in assay [5], 4.92; on Cathepsin G, 3.60; on Plasminogen [14], 3.62. Besides, on Pancreatic elastase, the IC50 amounted to 160 µM.
